Screening data from PubChem.
In the library only some 2.4% were active in any assay of this set; here they are far more common.
Ecoli rRNA inh = inhibits bacterial ribosomal RNA function over humanized ribosomes | E. coli WT GFP vs humanized-ribosome RFP mutants, fluorescence, 24 h; stronger effect = lower value; DMSO median 0, no signal -100 | GFP signal change (wild-type ribosome), % (test concentration not listed) | hit rate 1.6% among 350,000 | AID 720706;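 active means significant combined selectivity score with lowered wild-type GFP, culture density cut under 30%, mutant RFP and density less affected; inactive means any of these conditions unmet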
ARNT-TACC3 inh = ARNT/TACC3 interaction disruption | Q9Y6A5 | AlphaScreen His-ARNT PAS-B/GST-TACC3 binding, luminescence; TACC3 fragment carries E629A point mutation | inhibition, % at 9.99 µM | hit rate 0.66% among 390,000 | AID 623870;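 active means mean inhibition of replicates at least 50% and at least half of replicates each reaching 50%; inconclusive means half or more replicates reach 50% but mean below 50%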
CASP6 VEID inh = inhibitors of human caspase-6; hit rate 0.53% among 350,000; inhibition, % at 12.5 µM; purified caspase-6, Z-VEID-R110 cleavage fluorescence; AID 686996; P55212;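 active means mean inhibition across replicates at least about 35%, with every replicate also reaching that limit, limit read from the data; inconclusive means only one of the two criteria met; inactive means neither criterion met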
Target sequence (P55212 24-179 limits assumed): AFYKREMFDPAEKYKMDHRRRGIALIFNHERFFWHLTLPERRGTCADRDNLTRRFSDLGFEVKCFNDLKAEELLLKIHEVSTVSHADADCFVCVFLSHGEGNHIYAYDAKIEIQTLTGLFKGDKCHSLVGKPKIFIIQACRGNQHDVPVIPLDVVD
Target sequence (P55212 194-293 limits assumed): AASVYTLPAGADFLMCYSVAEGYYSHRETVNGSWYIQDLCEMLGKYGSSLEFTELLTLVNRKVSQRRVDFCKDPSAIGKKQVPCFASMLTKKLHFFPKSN
PGC1a acetyl inh = lowers PGC1a acetylation signal in U2OS cells; AlphaScreen anti-acetyl-lysine; with virally co-expressed GCN5 acetyltransferase; inhibition, % at 15.6 µM; hit rate 0.17% among 350,000;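 active means every replicate shows inhibition of at least 40%; inconclusive means mean inhibition at least 40% but some replicate below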
S100A4 inh HTS = blocks human S100A4 binding to myosin IIA peptide. hit rate 0.14% among 360,000. S100A4/TAMRA-MyoIIA peptide fluorescence polarization. P26447. AID 652163. inhibition, % at 10.7 µM;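 active means mean inhibition of at least 70% across replicates, with every replicate also reaching that level; inconclusive means mean inhibition reaches 70% but some replicates fall short; inactive means mean inhibition below 70%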
Target sequence (P26447 whole entry, looked up): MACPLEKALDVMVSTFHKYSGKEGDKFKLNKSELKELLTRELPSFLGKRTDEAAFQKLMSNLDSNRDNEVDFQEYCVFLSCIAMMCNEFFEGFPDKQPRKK
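Material: S100A4 monomer protein / Buffer or medium: 50 mM HEPES pH 7.2, 10 mM CaCl2, 100 mM KCl / Times: 5 min incubation before reading / Benchmarks: neutral control DMSO, positive control TFP / Reagent: labelled myosin peptide probe, 5 nM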
ERAP1 inh = blocks human ERAP1 aminopeptidase activity | hit rate 0.15% among 340,000 | recombinant ERAP1, Leu-AMC fluorescence, 60 min | inhibition, % at 10.7 µM | Q9NZ08;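 active means mean replicate inhibition of at least 30%, or all replicates individually reaching that 30% level; inactive means mean below 30% and not every replicate reaching it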
HepG2 cytotox = cytotoxic compounds in HepG2 cells; shares compounds with Ecoli rRNA inh; HepG2 viability, ATP luminescence, 72 h; activity change, negative = cytotoxicity, unspecified at 26 µM; 30 tested, under 10 active;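 active means compounds whose fitted half-maximal signal-loss concentration is at most twice their highest valid dose; inconclusive means flat curve with 30 to 70% signal loss, or poor fit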
AID977621 = wild-type E. coli growth inhibition versus H69 humanized strain – H69 mutant RFP, wild-type GFP, cherry-pick, dose response; fluorescence, 24 h; 1,900 tested, under 10 active; shares compounds with Ecoli rRNA inh; AID 977621; activity change, negative = inhibition at 50 µM;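 active means Wild-type ribosome reporter drop at least double the humanized mutant ribosome reporter drop, growth loss under a set limit; inconclusive means no clear call, values can overlap the other calls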;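 further: wild-type GFP and H69 mutant RFP strains grown together 50/50 in each well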
AID977628 = E. coli growth inhibition, wild-type GFP versus h24 humanized RFP strain, dose response, h24 mutant RFP vs wild-type GFP, cherry-pick | E. coli WT GFP strain growth, fluorescence, 24 h | AID 977628 | activity change, negative = inhibition at 50 µM | 1,900 tested, under 10 active | shares compounds with Ecoli rRNA inh;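 active means compound lowering the normal-ribosome reporter at least twice as much as the humanized-ribosome reporter, growth loss under a set limit; inconclusive means no clear call, values can overlap the other calls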;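 further: wild-type GFP and h24 humanized RFP strains co-cultured 1 to 1 per well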
A number is an active result; n = inactive; u = inconclusive; x = no result given.

SMILES	Ecoli rRNA inh	ARNT-TACC3 inh	CASP6 VEID inh	PGC1a acetyl inh	S100A4 inh HTS	ERAP1 inh	AID977621	AID977628	others
CC(C)NC(=O)[C@@]1(C)c2ccccc2C(=O)N(Cc2ccc(OC(F)(F)F)cc2)[C@H]1c1ccc(CO)cc1	x	n	n	n	n	n	x	x
Cc1ccc(S(=O)(=O)N2CC[C@H]3[C@H](CO)Nc4ccc(Br)cc4[C@H]32)cc1	-25	n	n	n	n	n	x	u	HepG2 cytotox=n
Cn1c2ccccc2c2cc(/C=N/NC(=O)c3cc(O)cc(O)c3)ccc21	n	n	n	x	n	n	x	x
COc1ccc(S(=O)(=O)N2CCOc3ccccc32)cc1	-22	n	n	n	n	n	n	n
COc1ccc(NC(=O)N(C)C[C@@H]2OCCCC[C@H](C)Oc3ccc(NS(=O)(=O)c4cn(C)cn4)cc3C(=O)N([C@H](C)CO)C[C@@H]2C)cc1	n	n	n	n	n	n	x	x
O=C(c1ccc2c(c1)N(Cc1ccccc1)CCS2)N1CCOCC1	n	n	n	x	n	n	x	x
COc1ccc(C#Cc2ccc([C@@H]3[C@@H](CO)N4CCCCN(C(=O)Nc5ccc(F)cc5)C[C@H]34)cc2)cc1	-48	n	n	n	n	n	x	u
Cc1ccc(-c2cn(-c3ccc(SC(F)F)cc3)c3[n+]2CCC3)cc1	x	n	x	x	x	x	x	x
C/C=C/c1ccc([C@@H]2[C@@H](CO)N3C(=O)CN(C(=O)c4ccncc4)C[C@H]23)cc1	n	x	n	n	n	n	x	x
COc1cc2[nH]c3c(Cl)ncnc3c2cc1OC	x	n	x	n	x	x	x	x
COc1ccc(CNc2c(C(=O)O)cnc3c2cnn3C)cc1	n	n	n	n	n	n	x	x
O=C(Nc1cccc(F)c1)N1[C@@H]2CNC[C@H]1C2c1ccc(-c2cccc(F)c2)cc1 (stereo partly drawn)	n	x	n	n	n	n	x	x
COc1ccc(OC)c(S(=O)(=O)Nc2cccc3ccc(O)cc23)c1	-32.0	n	n	x	n	n	n	n
CO[C@H]1CN(C)C(=O)c2ccc(NS(=O)(=O)c3cn(C)cn3)cc2OC[C@H](C)NC[C@@H]1C	n	x	n	n	u	n	x	x
COCC(=O)N1CC[C@@H]2[C@@H](CO)Nc3ccc(-c4ccc(C#N)cc4)cc3[C@@H]21	n	x	x	n	x	x	x	x
Cc1cc(C(=O)COC(=O)CNC(=O)c2ccccc2)c(C)n1CC1CCCO1 (stereo not drawn)	-19.6	n	n	n	n	n	n	n
CCOC(=O)c1c(C)[nH]c(C(=O)COC(=O)c2cnc(C)cn2)c1C	x	n	x	n	x	x	x	x
CNC(=O)C[C@@H]1CC[C@H]2[C@H](COc3ccc(NC(=O)Nc4c(C)noc4C)cc3C(=O)N2C)O1	n	x	x	n	x	x	x	x
O=C(Nc1ccc(F)cc1)N1CCCCN2[C@@H](CO)[C@H](c3ccc(-c4ccncc4)cc3)[C@@H]2C1	-20	n	n	n	n	n	n	x
O=C(Nc1cccc2ccccc12)c1ccc([N+](=O)[O-])o1	-19.1	n	n	x	n	n	u	x
CNC(=O)c1ccsc1NC(=O)c1ccc2c(c1)CCCC2	-25.8	n	n	n	n	n	u	x
O=C(NCc1ccccc1)c1ccc(-c2cn[nH]c2)c2ccoc12	-20	x	n	n	n	n	n	n
c1ccc(CSCc2ccccc2)cc1	-25.2	n	n	n	n	n	n	n
C[C@H]1CN([C@@H](C)CO)C(=O)c2cc(NC(=O)C3CC3)ccc2O[C@@H]1CN(C)Cc1ccncc1	n	x	n	n	n	n	x	x
COc1ccc2c3c(n(C)c2c1)[C@H](CO)N(C(=O)NC(C)C)CC31CCN(CC2CC2)CC1	n	x	n	x	n	n	x	x
SMILES	Ecoli rRNA inh	ARNT-TACC3 inh	CASP6 VEID inh	PGC1a acetyl inh	S100A4 inh HTS	ERAP1 inh	AID977621	AID977628	others
CN(Cc1nnc(-c2ccc(F)cc2)o1)c1ccccc1	-26	x	n	n	n	n	n	n
CCn1c(-c2ccccc2Cl)nn(CC(=O)Nc2ccccc2OC)c1=S	-21	n	n	x	n	n	n	x
CCc1ccc(CNCc2ccc(OCC(O)CN(C)Cc3ccccc3)cc2)nc1 (stereo not drawn)	n	n	n	n	n	n	x	x
Cc1ccc2nc(SCC(=O)c3ccc4c(c3)NC(=O)CO4)[nH]c2c1	-21.4	n	n	n	n	n	n	u
CN1CCN(C(=O)c2cc3nc(-c4ccco4)cc(C(F)(F)F)n3n2)CC1	-27.4	n	n	x	n	n	n	n
CS(=O)(=O)Nc1ccccc1C(=O)NCCSc1ccccc1	-22	n	n	n	n	n	n	n
Oc1ccc(-c2csc(Nc3ncccn3)n2)cc1	-17	n	n	n	n	n	n	n
COC(=O)c1sccc1NC(=O)Cc1ccc(OC)cc1	-26.5	n	n	n	n	n	n	x
COC(=O)C(NC(C)=O)(Nc1nc(C)cs1)C(F)(F)F (stereo not drawn)	x	n	x	n	x	x	x	x
Cc1c(NC(=O)CC#N)c(=O)n(-c2ccccc2)n1C	x	n	n	n	n	n	x	x
COc1ccccc1CNC(=O)c1cc2sccc2n1C	-20.4	n	n	n	n	n	n	x
CCc1cccc(CC)c1NC(=O)Cn1c(-c2ccc(F)cc2)noc1=O	-16.6	n	n	n	n	n	n	n
Cc1ccc(Cl)cc1N1CCN(S(C)(=O)=O)CC1	-35	n	n	n	n	n	x	u
CCC(=O)N1CC2(CCN(Cc3ccc(Cl)cc3)CC2)c2c([nH]c3cc(OC)ccc23)[C@H]1CO	n	x	x	n	x	x	x	x
COc1ccc(OCC(O)CNS(=O)(=O)c2cccc(Cl)c2)cc1 (stereo not drawn)	-21.4	x	n	n	n	n	n	n
Cc1ccnc(NC(=O)c2ccc([N+](=O)[O-])o2)c1	x	n	x	n	x	x	x	x
C/C(=N\NC(=O)c1cccc(Cl)c1)c1cccc(NC(=O)c2ccco2)c1	x	n	x	n	x	x	x	x
O=C(C[C@@H]1CC[C@H](NC(=O)C2CCOCC2)[C@@H](CO)O1)Nc1ccc(-c2ccccc2)cc1	n	n	n	n	n	n	x	x
